Results published in ChEMBL document CHEMBL1153716, “Constrained peptidomimetics reveal detailed geometric requirements of covalent prolyl oligopeptidase inhibitors” (J Med Chem, 2009).
Active and inactive are the calls of the source. The rule behind the calls is not given here.

Assays:
[1] = molecular target: Dipeptidyl peptidase 4 (Homo sapiens) (UniProt P27487); test: Inhibition of DPP4 in human fibroblast extracts assessed as blockade of Gly-Pro-AMC substrate hydrolysis at 100 uM by fluorimetric assay
In short: (§1)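 Confluent human cells (glioblastoma LN18, LN229, LNZ308; brain endothelial HCEC; lung PO03 or skin PG98/5 fibroblasts) grown in DMEM with 4.5 g/L glucose and 10% FCS, then lysed in PBS (pH 7.2-7.4) containing 0.1% Triton X-100. Compound was diluted from methanol stock into water and preincubated 5-10 min at room temperature. Gly-Pro-AMC was then added. Duplicate wells.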

[2] = molecular target: Dipeptidyl peptidase 4 (Homo sapiens) (UniProt P27487); test: Inhibition of DPP4 in human astrocyte derived cell extracts assessed as blockade of Gly-Pro-AMC substrate hydrolysis at 100 uM by fluorimetric assay; in short: as §1
[3] = molecular target: Dipeptidyl peptidase 4 (Homo sapiens) (UniProt P27487); test: Inhibition of DPP4 in intact human brain derived endothelial cells assessed as blockade of Gly-Pro-AMC substrate hydrolysis at 100 uM by fluorimetric assay; type: cell-based; conditions: Endothelial cell
In short: (§2)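 Confluent intact human glioblastoma (LN18, LN229, LNZ308), brain endothelial HCEC, or lung PO03 and skin PG98/5 fibroblast monolayers kept in PBS (pH 7.2-7.4) without detergent. Compound was diluted from methanol stock into water and preincubated 5-10 min at room temperature. Gly-Pro-AMC was then added and hydrolysis read by fluorescence. Duplicate wells.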

[4] = molecular target: T1, Prolyl endopeptidase (Homo sapiens, UniProt P48147); test: Inhibition of prolyl oligopeptidase in intact human HCEC cells assessed as blockade of Z-Gly-Pro-AMC substrate hydrolysis by fluorimetric assay; type: cell-based
T1 sequence (P48147 whole entry): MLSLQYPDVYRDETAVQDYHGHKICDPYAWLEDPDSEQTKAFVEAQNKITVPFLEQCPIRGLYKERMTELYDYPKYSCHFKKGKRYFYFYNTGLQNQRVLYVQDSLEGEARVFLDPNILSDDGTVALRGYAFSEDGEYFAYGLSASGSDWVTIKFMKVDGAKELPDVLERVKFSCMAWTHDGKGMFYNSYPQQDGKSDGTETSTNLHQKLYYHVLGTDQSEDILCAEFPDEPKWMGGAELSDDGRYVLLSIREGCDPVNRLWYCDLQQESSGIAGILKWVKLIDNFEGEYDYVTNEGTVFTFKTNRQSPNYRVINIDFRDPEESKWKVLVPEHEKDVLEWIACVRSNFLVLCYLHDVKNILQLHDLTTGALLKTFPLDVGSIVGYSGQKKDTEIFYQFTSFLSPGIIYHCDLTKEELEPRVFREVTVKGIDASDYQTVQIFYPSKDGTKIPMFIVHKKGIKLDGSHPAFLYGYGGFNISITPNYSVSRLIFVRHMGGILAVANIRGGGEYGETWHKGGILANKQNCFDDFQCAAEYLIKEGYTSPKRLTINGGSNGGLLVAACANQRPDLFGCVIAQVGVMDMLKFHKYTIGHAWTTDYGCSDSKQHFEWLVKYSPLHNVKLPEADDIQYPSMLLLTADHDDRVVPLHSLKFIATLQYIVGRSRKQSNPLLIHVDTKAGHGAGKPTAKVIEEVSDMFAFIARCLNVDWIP

[5] = molecular target: T1, Prolyl endopeptidase; test: Inhibition of prolyl oligopeptidase in human LN229 cell extracts assessed as blockade of Z-Gly-Pro-AMC substrate hydrolysis by fluorimetric assay
[6] = molecular target: Dipeptidyl peptidase 4 (Homo sapiens) (UniProt P27487); test: Inhibition of DPP4 in intact human fibroblasts assessed as blockade of Gly-Pro-AMC substrate hydrolysis at 100 uM by fluorimetric assay; in short: as §2
[7] = molecular target: T1, Prolyl endopeptidase; test: Inhibition of prolyl oligopeptidase in human HCEC cell extracts assessed as blockade of Z-Gly-Pro-AMC substrate hydrolysis by fluorimetric assay; type: cell-free
[8] = molecular target: T1, Prolyl endopeptidase; test: Inhibition of prolyl oligopeptidase in human LNZ308 cell extracts assessed as blockade of Z-Gly-Pro-AMC substrate hydrolysis by fluorimetric assay
[9] = molecular target: Dipeptidyl peptidase 4 (Homo sapiens) (UniProt P27487); test: Inhibition of DPP4 in intact human astrocyte derived cells assessed as blockade of Gly-Pro-AMC substrate hydrolysis at 100 uM by fluorimetric assay; in short: as §2
[10] = molecular target: Dipeptidyl peptidase 4 (Homo sapiens) (UniProt P27487); test: Inhibition of DPP4 in human brain derived endothelial cell extracts assessed as blockade of Gly-Pro-AMC substrate hydrolysis at 100 uM by fluorimetric assay; type: cell-free; in short: as §1
[11] = molecular target: T1, Prolyl endopeptidase; test: Inhibition of prolyl oligopeptidase in intact human LN229 cells assessed as blockade of Z-Gly-Pro-AMC substrate hydrolysis by fluorimetric assay; type: cell-based
[12] = molecular target: T1, Prolyl endopeptidase; test: Inhibition of prolyl oligopeptidase in intact human LNZ308 cells assessed as blockade of Z-Gly-Pro-AMC substrate hydrolysis by fluorimetric assay; type: cell-based
[13] = molecular target: T2, Prolyl endopeptidase (Homo sapiens) (UniProt P48147); test: Inhibition of prolyl oligopeptidase in human astrocyte derived cell extracts assessed as blockade of Z-Gly-Pro-AMC substrate hydrolysis at 100 uM by fluorimetric assay
T2 sequence (whole entry): T1 sequence (P48147 whole entry)
In short: (§3)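 Confluent human glioblastoma (LN18, LN229, LNZ308), brain endothelial HCEC, or lung PO03 and skin PG98/5 fibroblasts extracted in PBS with 0.1% Triton X-100. Compound was diluted from methanol stock into water and preincubated 5-10 min at room temperature. Z-Gly-Pro-AMC was then added and read by fluorescence. Duplicate wells.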

[14] = molecular target: T2, Prolyl endopeptidase (Homo sapiens); test: Inhibition of prolyl oligopeptidase in intact human astrocyte derived cells assessed as blockade of Z-Gly-Pro-AMC substrate hydrolysis at 100 uM by fluorimetric assay
In short: (§4)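 Intact confluent human glioblastoma (LN18, LN229, LNZ308), brain endothelial HCEC, or lung PO03 and skin PG98/5 fibroblast monolayers in PBS (pH 7.2-7.4), cells grown beforehand in DMEM with 10% FCS. Compound was diluted from methanol stock into water and preincubated 5-10 min at room temperature. Z-Gly-Pro-AMC was then added and read fluorimetrically. Duplicate wells.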

[15] = molecular target: T2, Prolyl endopeptidase (Homo sapiens); test: Inhibition of prolyl oligopeptidase in human fibroblast extracts assessed as blockade of Z-Gly-Pro-AMC substrate hydrolysis at 100 uM by fluorimetric assay; in short: as §3
[16] = molecular target: T2, Prolyl endopeptidase (Homo sapiens); test: Inhibition of prolyl oligopeptidase in intact human brain derived endothelial cells assessed as blockade of Z-Gly-Pro-AMC substrate hydrolysis at 100 uM by fluorimetric assay; type: cell-based; conditions: Endothelial cell; in short: as §4
[17] = molecular target: T2, Prolyl endopeptidase (Homo sapiens); test: Inhibition of prolyl oligopeptidase in intact human fibroblasts assessed as blockade of Z-Gly-Pro-AMC substrate hydrolysis at 100 uM by fluorimetric assay; in short: as §4
[18] = molecular target: T2, Prolyl endopeptidase (Homo sapiens); test: Inhibition of prolyl oligopeptidase in human brain derived endothelial cell extracts assessed as blockade of Z-Gly-Pro-AMC substrate hydrolysis at 100 uM by fluorimetric assay; type: cell-free; in short: as §3

Sequence of Dipeptidyl peptidase 4 (Homo sapiens) (P27487 whole entry, looked up): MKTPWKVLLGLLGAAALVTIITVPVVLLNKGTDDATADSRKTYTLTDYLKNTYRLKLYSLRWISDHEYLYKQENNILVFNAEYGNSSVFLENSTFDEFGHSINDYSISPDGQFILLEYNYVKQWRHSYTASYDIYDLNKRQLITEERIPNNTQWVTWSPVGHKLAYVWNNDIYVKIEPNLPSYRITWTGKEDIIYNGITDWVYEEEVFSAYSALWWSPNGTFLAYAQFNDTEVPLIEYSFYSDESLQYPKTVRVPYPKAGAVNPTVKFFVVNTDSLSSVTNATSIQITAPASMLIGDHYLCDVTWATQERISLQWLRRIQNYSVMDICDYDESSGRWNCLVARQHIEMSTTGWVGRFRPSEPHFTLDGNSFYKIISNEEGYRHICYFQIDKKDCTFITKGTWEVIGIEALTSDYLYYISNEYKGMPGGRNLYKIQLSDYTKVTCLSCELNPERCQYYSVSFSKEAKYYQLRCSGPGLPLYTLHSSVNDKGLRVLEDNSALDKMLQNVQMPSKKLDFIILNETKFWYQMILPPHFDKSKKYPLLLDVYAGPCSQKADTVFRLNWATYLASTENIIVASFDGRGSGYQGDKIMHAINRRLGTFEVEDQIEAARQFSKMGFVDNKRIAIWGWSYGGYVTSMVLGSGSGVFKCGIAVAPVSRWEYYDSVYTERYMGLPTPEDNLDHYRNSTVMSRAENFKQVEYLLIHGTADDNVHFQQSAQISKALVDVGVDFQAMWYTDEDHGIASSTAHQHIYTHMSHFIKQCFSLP

inhibition [1]	inhibition [2]	inhibition [3]	IC50 [4] [µM]	IC50 [5] [µM]	inhibition [6]	IC50 [7] [µM]	IC50 [8] [µM]	inhibition [9]	inhibition [10]	IC50 [11] [µM]	IC50 [12] [µM]	inhibition [13]	inhibition [14]	inhibition [15] [%]	inhibition [16]	inhibition [17]	inhibition [18]	Compound
inactive	inactive	inactive	1.3	0.5	inactive	0.7	0.2	inactive	inactive	2	2.5	–	–	–	–	–	–	N#C[C@@H]1CS[C@H]2C[C@@H](NC(=O)OCc3ccccc3)C(=O)N12
inactive	inactive	inactive	–	–	inactive	–	–	inactive	inactive	–	–	inactive	inactive	10	inactive	10%	inactive	N#C[C@@H]1CO[C@H]2C[C@@H](NC(=O)OCc3ccccc3)C(=O)N12
inactive	inactive	inactive	–	–	inactive	–	–	inactive	inactive	–	–	> 50%	> 50%	> 50	> 50%	> 50%	> 50%	N#C[C@@H]1CS[C@H]2CC[C@@H](NC(=O)OCc3ccccc3)C(=O)N12
inactive	inactive	inactive	–	–	inactive	–	–	inactive	inactive	–	–	inactive	inactive	10	inactive	inactive	inactive	N#CC1CCSC2CC(NC(=O)OCc3ccccc3)C(=O)N12 (racemic)
